Source: PubChem BioAssay (Broad Institute)
Only some compounds are listed: those with a hit (about 1.5% of all), similar ones and a draw of the others.
SIRT5 inh: sirtuin-5 (human) deacylase inhibition; Q9NXA8; Purified SirT5, succinyl-peptide AMC, trypsin-coupled fluorescence; inhibition, % at 15 µM; hit rate 1.1% among 330,000; AID 652115; in the data active = inhibition above about 15%
PDI turbidity: inhibitors of human protein disulfide isomerase; inhibition, % at 10 µM; hit rate 0.052% among 350,000; P07237; PDI insulin aggregation turbidity, A650, 90 min;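 active = mean inhibition across replicates of 30% or more, whatever share of single replicates reach that level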
Target sequence (P07237 whole entry, looked up): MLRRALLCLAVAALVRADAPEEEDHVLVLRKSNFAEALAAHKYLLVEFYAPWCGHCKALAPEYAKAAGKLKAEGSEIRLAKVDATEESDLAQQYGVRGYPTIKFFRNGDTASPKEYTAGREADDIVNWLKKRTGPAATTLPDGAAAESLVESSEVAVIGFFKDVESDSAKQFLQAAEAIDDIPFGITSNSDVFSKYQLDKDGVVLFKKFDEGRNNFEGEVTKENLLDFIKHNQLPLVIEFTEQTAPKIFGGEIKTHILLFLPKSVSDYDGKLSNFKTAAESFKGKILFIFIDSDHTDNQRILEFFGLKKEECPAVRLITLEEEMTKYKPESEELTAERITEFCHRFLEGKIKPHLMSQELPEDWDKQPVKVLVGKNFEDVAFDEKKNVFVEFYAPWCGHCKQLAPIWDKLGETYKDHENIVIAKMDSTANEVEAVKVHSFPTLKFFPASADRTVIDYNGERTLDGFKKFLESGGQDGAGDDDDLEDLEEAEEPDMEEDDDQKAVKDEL
ERp5 block: ERp5 (human) disulfide isomerase inhibition; hit rate 0.05% among 350,000; ERp5 insulin aggregation, absorbance 650 nm, 90 min; inhibition, % at 9.99 µM;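 active = mean replicate inhibition above about 25%, with every replicate also reaching it, limit read from the data, passing the limit was not always enough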
S100A4 inh HTS: inhibitors of human S100A4 binding to myosin IIA peptide | P26447 | S100A4/TAMRA-MyoIIA peptide fluorescence polarization | inhibition, % at 10.7 µM | hit rate 0.14% among 360,000;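 active = mean inhibition of at least 70% across replicates, with every replicate also reaching that level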
Target sequence (P26447 whole entry, looked up): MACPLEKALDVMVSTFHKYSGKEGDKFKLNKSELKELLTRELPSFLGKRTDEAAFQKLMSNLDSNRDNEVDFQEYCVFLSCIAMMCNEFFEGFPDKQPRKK
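Material: S100A4 monomer (human). Medium: Calcium-containing HEPES buffer, pH 7.2. Probe or stimulus: labelled myosin peptide probe, 5 nM. Compound dosing: one concentration per compound. Timing: polarization read 5 min after assay mix addition, stable 5–60 min. Benchmarks: DMSO as neutral control, TFP as positive control.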
INS-1E GSIS act: primary screen for activators of insulin secretion dependent on glucose, INS-1E cells, GLuc reporter luminescence. INS-1E GLuc reporter insulin secretion, 2-3 h. activation, % at 16.6 µM. hit rate 0.61% among 370,000;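 active = lowest replicate activation of at least 40%, so every replicate reaches that level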
Hits are given with their value; n = inactive; x = no result given; + = active, no number.

SMILES	SIRT5 inh	PDI turbidity	ERp5 block	S100A4 inh HTS	INS-1E GSIS act
CCCN(C)C[C@H]1OCCCC[C@H](C)Oc2ccc(N(C)C)cc2C(=O)N([C@H](C)CO)C[C@H]1C	n	x	n	n	n
CCCC#Cc1ccc2c(c1)O[C@H](CN(C)C(=O)C1CCCCC1)[C@@H](C)CN([C@@H](C)CO)S2(=O)=O	x	x	x	x	n
O=S(=O)(c1cccs1)N1CN(C2CCCCC2)c2nc3ccccc3nc21	n	n	n	n	80
O=C(N[C@H]1CC[C@@H](CCNS(=O)(=O)c2ccc(F)cc2)O[C@H]1CO)c1cccnc1	n	x	n	n	n
Cn1ncc([N+](=O)[O-])c1C(=O)Nc1ccc(-c2nc3ccccc3[nH]2)cc1	x	n	x	x	n
N#Cc1ccccc1Cn1c(=O)n(CCCC(=O)NCc2ccc3c(c2)OCO3)c(=O)c2ccccc21	x	n	x	x	n
COCC(=O)N(C)C[C@H]1Oc2ncc(Br)cc2C(=O)N([C@H](C)CO)C[C@H]1C	n	x	n	n	n
COc1ccc(NC(=O)Nc2ccc3c(c2)C(=O)N([C@H](C)CO)C[C@H](C)[C@@H](CN(C)S(=O)(=O)c2c(C)noc2C)O3)cc1	x	x	x	x	n
CS(=O)(=O)N1c2ccccc2[C@]2([C@@]34C[C@H]5C(=O)N[C@@H](Cc6ccccc6)C(=O)N5[C@@H]3N(S(C)(=O)=O)c3ccccc34)C[C@H]3C(=O)N[C@@H](Cc4ccccc4)C(=O)N3[C@H]12	33	x	n	n	n
COc1cccc2c1C(=O)c1c(O)c3c(c(O)c1C2=O)C[C@](O)(C(C)=O)C[C@H]3O[C@@H]1C[C@@H](N)[C@@H](O)[C@@H](C)O1	n	n	n	+	x
CCNC(=O)C[C@H]1CC[C@@H]2[C@H](COC[C@H](O)CN2C(=O)c2cc(Cl)cc(Cl)c2)O1	x	x	x	x	n
C[C@H](CO)N1C[C@H](C)[C@@H](CN(C)Cc2ccncc2)Oc2ccc(NC(=O)C3CCCCC3)cc2C1=O	n	x	n	n	n
CO[C@H]1CN(C)C(=O)c2cc(NC(=O)c3ccccc3F)ccc2OC[C@@H](C)NC[C@@H]1C	26	x	n	n	n
O=C1CNC[C@@H]2[C@@H](c3ccc(C#CC4CCCC4)cc3)[C@H](CO)N12	n	x	n	n	n
Oc1ccc(-c2nccc(-c3ccc(Cl)cc3Cl)n2)cc1	18	n	n	n	n
O=c1c2ccccc2nc(-c2ccco2)n1/N=C/c1ccco1	x	n	x	x	54
NC(=O)/C(=C/c1ccco1)C(N)=S	17	n	n	n	x
C[C@@H]1CN([C@H](C)CO)C(=O)c2cc(-c3ccccc3)cnc2O[C@@H]1CN(C)C(=O)c1cccnc1	16	x	n	n	n
O=S(=O)(O)c1cc(O)c(N=Nc2ccc(O)cc2O)c2ccccc12	31	n	n	n	n
C[C@H]1CN(C)C(=O)c2cccnc2O[C@@H]1CN(C)S(C)(=O)=O	x	x	x	x	n
O=S(=O)(c1cccs1)N1CN(C2CCCC2)c2nc3ccccc3nc21	n	x	n	n	n
C[C@@H]1CN([C@H](C)CO)S(=O)(=O)c2ccc(C#C[C@@H](C)O)cc2O[C@H]1CN(C)Cc1ccccc1	n	x	n	n	n
COc1ccccc1-c1ccc2c(c1)O[C@H](CN(C)S(=O)(=O)c1ccc(C)cc1)[C@H](C)CN([C@H](C)CO)S2(=O)=O	n	x	n	n	n
C[C@@H]1CCCCO[C@@H](CN(C)Cc2ccc3c(c2)OCO3)[C@@H](C)CN([C@H](C)CO)C(=O)c2cc(NC(=O)CCC(F)(F)F)ccc2O1	n	x	n	n	n
N#Cc1cccc(-c2ccc3c(c2)[C@@H]2[C@@H](CCN2C(=O)c2ccncc2)[C@@H](CO)N3)c1	n	x	n	98	n
SMILES	SIRT5 inh	PDI turbidity	ERp5 block	S100A4 inh HTS	INS-1E GSIS act
CO[C@@H](CN(C)CC1CCOCC1)[C@H](C)CN(C(=O)Nc1ccc(F)cc1)[C@H](C)CO	16.3	x	n	n	n
C#CCOCCOCCOCCNc1nc(N2CCN(C(=O)[C@H](CCCCN)n3cc([C@@H](N)CC(C)C)nn3)CC2)nc(N2CCN(C(=O)[C@H](Cc3cc4ccccc4[nH]3)n3cc([C@@H](N)Cc4ccc(O)cc4)nn3)CC2)n1	x	35	x	x	x
COc1cccc(S(=O)(=O)Nc2ccc3c(c2)OC[C@@H](C)N(Cc2cc(F)ccc2F)C[C@@H](C)[C@H](OC)CN(C)C3=O)c1	20	x	n	n	n
O=C(C[C@@H]1C[C@H]2c3cc(NC(=O)NC4CCCC4)ccc3O[C@H]2[C@@H](CO)O1)NCc1ccc(Cl)cc1	n	x	x	n	n
COc1ccccc1-c1ccc2c(c1)O[C@@H](CN(C)S(=O)(=O)c1ccc(F)cc1)[C@@H](C)CN([C@H](C)CO)S2(=O)=O	20	x	n	n	n
COCC(=O)N1CC[C@@H]2[C@H]1c1cc(-c3cccc(C#N)c3)ccc1N[C@@H]2CO	n	x	n	n	n
CN(C)c1ccc(/C=C(\NC(=O)c2ccccc2)C(=O)NCCN2CCOCC2)cc1	n	n	n	n	41
O=C1CN(S(=O)(=O)Cc2ccccc2)C[C@H]2[C@H](c3ccc(C#Cc4cccnc4)cc3)[C@@H](CO)N12	n	x	n	n	n
Cc1cc(C)cc(Cn2c3ccc(NC(=S)NCc4ccccc4F)cc3c(=O)n2C)c1	x	n	n	n	56
COc1ccc(-c2ccc3c(N)c(C(=O)c4ccc(OC)c(OC)c4)sc3n2)cc1	x	n	x	x	171.7
Cc1ccc(OCC(=O)NNC(=O)CCC(=O)Nc2ccc(C)cc2C)cc1	x	n	x	x	57
COc1ccc(-c2ccc(SCc3ccccn3)nn2)cc1OC	n	n	n	n	83
COc1cccc(NC(=O)C[C@@H]2CC[C@@H]3[C@H](COc4ccc(NC(=O)C5CCCCC5)cc4C(=O)N3C)O2)c1	n	x	n	n	n
O=C(O)C1C2CCC(C2)C1C(=O)NCCc1cccc(Cl)c1 (stereo not drawn)	n	n	n	n	n
CCOC(=O)c1sc(NC(=O)/C=C/c2ccccc2)nc1C	n	n	n	n	n
O=S(=O)(N[C@H]1CC[C@H](CCn2cc(-c3cccc(F)c3)nn2)O[C@H]1CO)c1ccc(F)cc1	25	x	n	n	n
COc1ccccc1-c1ccc2c(c1)O[C@H](CN(C)S(=O)(=O)c1ccc(F)cc1)[C@H](C)CN([C@@H](C)CO)S2(=O)=O	18	x	n	n	n
C[C@@H]1CN([C@H](C)CO)S(=O)(=O)c2ccc(C3=CCCCC3)cc2O[C@@H]1CN(C)C(=O)Cc1ccccc1	n	x	n	n	n
COC(=O)c1cc(C(=O)OC)[nH]n1	16	n	n	n	n
COc1ccc(NC(=O)N[C@@H]2CC[C@@H](CCNS(=O)(=O)c3ccccc3F)O[C@H]2CO)cc1	n	x	n	n	n
C[C@@H]1CN([C@@H](C)CO)S(=O)(=O)c2ccc(C3=CCCCC3)cc2O[C@@H]1CN(C)C(=O)Cc1ccccc1	18	x	n	n	n
COc1ccccc1N(CC(=O)NCC1CCCO1)C(=O)CNS(=O)(=O)c1ccc(C)cc1 (stereo not drawn)	x	n	x	x	n
CC(=O)NCCc1nc2ccccc2n1CCOc1cccc(C)c1	n	n	n	n	59
Cc1ccccc1NC(=O)C(NC1CCCCC1)C(C)C (stereo not drawn)	36	n	n	n	n
N=C1/C(=C\c2ccc(Br)o2)C(=O)N=C2SC(CC(=O)N3CCOCC3)=NN12	27.7	n	n	n	n
O=C(C[C@@H]1C[C@H]2c3cc(NC(=O)CC4CC4)ccc3O[C@H]2[C@@H](CO)O1)NCc1ccc(-c2ccccc2)cc1	n	x	59	n	n
CS(=O)(=O)c1ccc2nc(NC(=O)Nc3ccc(Cl)c(Cl)c3)sc2c1	x	n	x	x	260
O=S(=O)(c1ccc(-c2csc(Nc3ccc(Br)cc3)n2)cc1)N1CCCC1	x	n	x	x	89
